Results: ChEMBL document CHEMBL2086288, “Synthesis, antimicrobial and cytotoxicity study of 1,3-disubstituted-1H-naphtho[1,2-e][1,3]oxazines” (2012)

How the values were obtained:
Format in all cases: functional
[1] = tested on: PC-3; experiment: Growth inhibition of human PC3 cells at 10 uM after 48 hrs by MTT assay; conditions: PC-3, 48 h, read-out: GI
How it was run: (§1)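 Cells from ECACC are kept in RPMI-1640 with 10% FCS and 1% penicillin at 37 °C in 5% CO2. They are seeded at 3×10^3 cells/well and dosed after 24 h from filter-sterilized DMSO stocks, then treated for 48 h. MTT (2.5 mg/mL in PBS) is added, formazan is dissolved in DMSO, and A570 is read. Viability is given as % of untreated.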

[2] = tested on: MCF7; experiment: Growth inhibition of human MCF7 cells at 10 uM after 48 hrs by MTT assay; conditions: MCF7, 48 h, read-out: GI; how it was run: as §1
[3] = tested on: MCF7; experiment: Growth inhibition of human MCF7 cells at 50 uM after 48 hrs by MTT assay; conditions: MCF7, 48 h, read-out: GI; how it was run: as §1
[4] = tested on: A549; experiment: Growth inhibition of human A549 cells at 50 uM after 48 hrs by MTT assay; conditions: A549, 48 h, read-out: GI; how it was run: as §1
[5] = tested on: Aspergillus niger; experiment: Antifungal activity against Aspergillus niger MTCC 8184 after 7 days by tube dilution method
How it was run: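 Tube (serial) dilution MIC in Sabouraud dextrose broth I.P., 25 °C for 7 days. Results are recorded as MIC and reported as pMIC in mM.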

[6] = tested on: PC-3; experiment: Growth inhibition of human PC3 cells at 50 uM after 48 hrs by MTT assay; conditions: PC-3, 48 h, read-out: GI; how it was run: as §1
[7] = tested on: HCT-116; experiment: Growth inhibition of human HCT116 cells at 10 uM after 48 hrs by MTT assay; conditions: HCT-116, 48 h, read-out: GI; how it was run: as §1
[8] = tested on: Escherichia coli; experiment: Antibacterial activity against Escherichia coli MTCC 1652 after 24 hrs by tube dilution method
[9] = tested on: A549; experiment: Growth inhibition of human A549 cells at 10 uM after 48 hrs by MTT assay; conditions: A549, 48 h, read-out: GI; how it was run: as §1
[10] = tested on: Bacillus subtilis; experiment: Antibacterial activity against Bacillus subtilis MTCC 2063 after 24 hrs by tube dilution method
[11] = tested on: HCT-116; experiment: Growth inhibition of human HCT116 cells at 50 uM after 48 hrs by MTT assay; conditions: HCT-116, 48 h, read-out: GI; how it was run: as §1
[12] = tested on: Candida albicans; experiment: Antifungal activity against Candida albicans MTCC 227 after 48 hrs by tube dilution method
[13] = tested on: Staphylococcus aureus; experiment: Antibacterial activity against Staphylococcus aureus MTCC 2901 after 24 hrs by tube dilution method

Row | SMILES | inhibition of growth at 10 µM [1] | inhibition of growth at 10 µM [2] | inhibition of growth at 50 µM [3] | inhibition of growth at 50 µM [4] | -logMIC [5] | inhibition of growth at 50 µM [6] | inhibition of growth at 10 µM [7] | -logMIC [8] | inhibition of growth at 10 µM [9] | -logMIC [10] | inhibition of growth at 50 µM [11] | -logMIC [12] | -logMIC [13]
1 | Clc1ccc(C2=NC(c3ccc(Cl)cc3)c3c(ccc4ccccc34)O2)cc1 (configuration not stated) | 1% | 16% | 38% | 54% | 1.51 | 2% | 2% | 2.11 | 28% | 1.81 | 10% | 1.81 | 1.51
2 | Cc1ccc(C2=NC(c3ccc(C)cc3)c3c(ccc4ccccc34)O2)cc1 (configuration not stated) | 1% | 30% | 37% | 36% | 1.46 | 5% | 19% | 1.46 | 17% | 2.07 | 24% | 1.76 | 1.46
3 | Brc1ccc(C2=NC(c3ccccc3)c3c(ccc4ccccc34)O2)cc1 (configuration not stated) | 4% | 27% | 39% | 40% | 1.52 | 11% | 6% | 1.52 | 23% | 1.82 | 29% | 1.82 | 1.52
4 | COc1ccc(C2=NC(c3ccc(OC)cc3)c3c(ccc4ccccc34)O2)cc1 (configuration not stated) | 17% | 22% | 26% | 35% | 1.5 | 19% | 27% | 2.1 | 22% | 2.1 | 29% | 1.8 | 1.5
5 | O=C(O)c1cn(C2CC2)c2cc(N3CCNCC3)c(F)cc2c1=O [CIPROFLOXACIN] | – | – | – | – | – | – | – | 2.61 | – | 2.61 | – | – | 2.61
6 | Cc1ccc(C2=NC(c3ccccc3)c3c(ccc4ccccc34)O2)cc1 (configuration not stated) | 14% | 36% | 46% | 43% | 1.45 | 20% | 8% | 2.05 | 19% | 1.45 | 38% | 1.75 | 1.75
7 | OC(Cn1cncn1)(Cn1cncn1)c1ccc(F)cc1F [FLUCONAZOLE] | – | – | – | – | 2.64 | – | – | – | – | – | – | 2.64 | –
8 | Cc1ccc(C2N=C(c3ccc(Cl)cc3)Oc3ccc4ccccc4c32)cc1 (configuration not stated) | 8% | 21% | 37% | 28% | 1.49 | 13% | 3% | 0.88 | 16% | 1.79 | 6% | 1.79 | 1.49
9 | O=[N+]([O-])c1ccc(C2=NC(c3ccccc3)c3c(ccc4ccccc34)O2)cc1 (configuration not stated) | 6% | 34% | 42% | 43% | 1.48 | 8% | 4% | 1.78 | 17% | 1.78 | 14% | 1.78 | 1.78
10 | COc1ccc(C2=NC(c3ccccc3)c3c(ccc4ccccc34)O2)cc1 (configuration not stated) | 19% | 37% | 42% | 43% | 1.47 | 23% | 8% | 2.37 | 19% | 1.77 | 14% | 1.77 | 1.77
11 | c1ccc(C2=NC(c3ccccc3)c3c(ccc4ccccc34)O2)cc1 (configuration not stated) | 1% | 26% | 37% | 36% | 1.43 | 16% | 5% | 2.33 | 19% | 2.03 | 22% | 1.73 | 1.43
12 | Cc1ccc(C2N=C(c3ccc([N+](=O)[O-])cc3)Oc3ccc4ccccc4c32)cc1 (configuration not stated) | 8% | 35% | 40% | 41% | 1.5 | 12% | 7% | 1.8 | 13% | 1.8 | 21% | 1.8 | 1.8
13 | Clc1ccc(C2=NC(c3ccccc3)c3c(ccc4ccccc34)O2)cc1 (configuration not stated) | 9% | 27% | 39% | 38% | 1.47 | 19% | 3% | 2.37 | 17% | 1.77 | 29% | 1.77 | 1.77
14 | Cc1ccc(C2N=C(c3ccc(F)cc3)Oc3ccc4ccccc4c32)cc1 (configuration not stated) | 5% | 20% | 44% | 44% | 1.47 | 19% | 18% | 2.07 | 16% | 2.07 | 23% | 1.77 | 1.47
15 | Cc1ccc(C2N=C(c3ccccc3)Oc3ccc4ccccc4c32)cc1 (configuration not stated) | 1% | 17% | 32% | 37% | 1.45 | 3% | 2% | 2.35 | 17% | 1.75 | 8% | 1.75 | 1.45
16 | COc1ccc(C2=NC(c3ccc(C)cc3)c3c(ccc4ccccc34)O2)cc1 (configuration not stated) | 1% | 36% | 39% | 36% | 1.48 | 10% | 7% | 2.08 | 15% | 1.78 | 14% | 1.78 | 1.78
